Measurements published in ChEMBL document CHEMBL1144620, “Synthesis and biodistribution of new radiolabeled high-affinity choline transporter inhibitors [11C]hemicholinium-3 and [18F]hemicholinium-3” (Bioorg Med Chem Lett, 2007).

Tests used:
[1] = Biodistribution in L-Atrium of 9L-glioma bearing rat at 1 to 3 mCi, iv after 5 mins; format: ADME, organism-based; details: in vivo
Method in brief: (§1)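 9L-glioma rats (200–300 g) given 1–3 mCi of [¹¹C]- or [¹⁸F]-labelled tracer iv by tail vein while consciously restrained. At 5 or 20 min they were decapitated under halothane anaesthesia. Tissues were excised and weighed, and decay-corrected radioactivity was counted by gamma counter. Values are %ID/g, averaged over three rats per time point.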

[2] = Biodistribution in urine of 9L-glioma bearing rat at 1 to 3 mCi, iv after 5 mins; format: ADME, organism-based; details: in vivo
Method in brief: (§2)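 In 9L-glioma rats injected iv (tail vein, conscious restraint) with 1–3 mCi of radiotracer, urine was drawn by syringe from the bladder at 5 or 20 min. Animals were killed by decapitation under halothane. Decay-corrected radioactivity was gamma-counted and expressed as percent of injected dose (%ID), averaged over three rats.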

Kidney [3] = assay: Biodistribution in kidney of 9L-glioma bearing rat at 1 to 3 mCi, iv after 5 mins; format: ADME, organism-based; details: in vivo; method in brief: as §1
Liver [4] = assay: Biodistribution in liver of 9L-glioma bearing rat at 1 to 3 mCi, iv after 5 mins; format: ADME, organism-based; details: in vivo; method in brief: as §1
Lung [5] = assay: Biodistribution in lung of 9L-glioma bearing rat at 1 to 3 mCi, iv after 5 mins; format: ADME, organism-based; details: in vivo; method in brief: as §1
Brain [6] = assay: Biodistribution in brain of 9L-glioma bearing rat at 1 to 3 mCi, iv after 5 mins; format: ADME, organism-based; details: in vivo; method in brief: as §1
Blood [7] = assay: Biodistribution in blood of 9L-glioma bearing rat at 1 to 3 mCi, iv after 5 mins; format: ADME, organism-based; details: in vivo; method in brief: as §1
Plasma [8] = assay: Biodistribution in plasma of 9L-glioma bearing rat at 1 to 3 mCi, iv after 5 mins; format: ADME, organism-based; details: in vivo; method in brief: as §1
[9] = Biodistribution in R-Atrium of 9L-glioma bearing rat at 1 to 3 mCi, iv after 5 mins; format: ADME, organism-based, Right cardiac atrium; details: in vivo; method in brief: as §1
Septum [10] = assay: Biodistribution in septum of 9L-glioma bearing rat at 1 to 3mCi, iv after 5 mins; format: ADME, organism-based; details: in vivo; method in brief: as §1
[11] = Biodistribution in L-ventricle of 9L-glioma bearing rat at 1 to 3mCi, iv after 5 mins; format: ADME, organism-based, Heart left ventricle; details: in vivo; method in brief: as §1
[12] = Biodistribution in R-ventricle of 9L-glioma bearing rat at 1 to 3 mCi, iv after 5 mins; format: ADME, organism-based, Heart right ventricle; details: in vivo; method in brief: as §1
[13] = Biodistribution in A-V-node of 9L-glioma bearing rat at 1 to 3 mCi, iv after 5 mins; format: ADME, organism-based; details: in vivo; method in brief: as §1
Solar plexus [14] = assay: Biodistribution in solar plexus of 9L-glioma bearing rat at 1 to 3 mCi, iv after 5 mins; format: ADME, organism-based; details: in vivo; method in brief: as §1
[15] = Biodistribution in skeletal muscle of 9L-glioma bearing rat at 1 to 3 mCi, iv after 5 mins; format: ADME, organism-based, Muscle tissue; details: in vivo; method in brief: as §1
9L [16] = assay: Biodistribution in tumor of 9L-glioma bearing rat at 1 to 3 mCi, iv after 5 mins; format: ADME, organism-based; details: in vivo; method in brief: as §1
[17] = Ratio of biodistribution in tumor to blood in 9L-glioma bearing rat at 1 to 3 mCi, iv after 5 mins; format: ADME, organism-based; details: tumor and blood (tumor-to-blood ratio)
[18] = Ratio of biodistribution in tumor to muscle of 9L-glioma bearing rat at 1 to 3 mCi, iv after 5 mins; format: ADME, organism-based; details: in vivo
Blood [19] = assay: Biodistribution in blood of 9L-glioma bearing rat at 1 to 3 mCi, iv after 20 mins; format: ADME, organism-based; details: in vivo; method in brief: as §1
Plasma [20] = assay: Biodistribution in plasma of 9L-glioma bearing rat at 1 to 3 mCi, iv after 20 mins; format: ADME, organism-based; details: in vivo; method in brief: as §1
Brain [21] = assay: Biodistribution in brain of 9L-glioma bearing rat at 1 to 3 mCi, iv after 20 mins; format: ADME, organism-based; details: in vivo; method in brief: as §1
Lung [22] = assay: Biodistribution in lung of 9L-glioma bearing rat at 1 to 3 mCi, iv after 20 mins; format: ADME, organism-based; details: in vivo; method in brief: as §1
[23] = Biodistribution in L-Atrium of 9L-glioma bearing rat at 1 to 3 mCi, iv after 20 mins; format: ADME, organism-based, Left cardiac atrium; details: in vivo; method in brief: as §1
Liver [24] = assay: Biodistribution in liver of 9L-glioma bearing rat at 1 to 3 mCi, iv after 20 mins; format: ADME, organism-based; details: in vivo; method in brief: as §1
Kidney [25] = assay: Biodistribution in kidney of 9L-glioma bearing rat at 1 to 3 mCi, iv after 20 mins; format: ADME, organism-based; details: in vivo; method in brief: as §1
[26] = Biodistribution in urine of 9L-glioma bearing rat at 1 to 3 mCi, iv after 20 mins; format: ADME, organism-based; details: in vivo; method in brief: as §2
[27] = Biodistribution in R-Atrium of 9L-glioma bearing rat at 1 to 3 mCi, iv after 20 mins; format: ADME, organism-based, Right cardiac atrium; details: in vivo; method in brief: as §1
Septum [28] = assay: Biodistribution in septum of 9L-glioma bearing rat at 1 to 3 mCi, iv after 20 mins; format: ADME, organism-based; details: in vivo; method in brief: as §1
[29] = Biodistribution in L-ventricle of 9L-glioma bearing rat at 1 to 3 mCi, iv after 20 mins; format: ADME, organism-based, Heart left ventricle; details: in vivo; method in brief: as §1
[30] = Biodistribution in R-ventricle of 9L-glioma bearing rat at 1 to 3 mCi, iv after 20 mins; format: ADME, organism-based, Heart right ventricle; details: in vivo; method in brief: as §1
[31] = Biodistribution in A-V-node of 9L-glioma bearing rat at 1 to 3 mCi, iv after 20 mins; format: ADME, organism-based; details: in vivo; method in brief: as §1
Solar plexus [32] = assay: Biodistribution in solar plexus of 9L-glioma bearing rat at 1 to 3 mCi, iv after 20 mins; format: ADME, organism-based; details: in vivo; method in brief: as §1
[33] = Biodistribution in skeletal Muscle of 9L-glioma bearing rat at 1 to 3 mCi, iv after 20 mins; format: ADME, organism-based, Muscle tissue; details: in vivo; method in brief: as §1
9L [34] = assay: Biodistribution in tumor of 9L-glioma bearing rat at 1 to 3 mCi, iv after 20 mins; format: ADME, organism-based; details: in vivo; method in brief: as §1
[35] = Ratio of biodistribution in tumor to blood of 9L-glioma bearing rat at 1 to 3 mCi, iv after 20 mins; format: ADME, organism-based; details: tumour
[36] = Ratio of biodistribution in tumor to muscle of 9L-glioma bearing rat at 1 to 3 mCi, iv after 20 mins; format: ADME, organism-based; details: in vivo

C[N+]1(C)CCOC(O)(c2ccc(-c3ccc(C4(O)C[N+](C)([11CH3])CCO4)cc3)cc2)C1.O=S(=O)([O-])C(F)(F)F.[I-] (stereo unspecified)
Drug uptake [1]: 1.026 % ID/g
Drug uptake [2]: 6.38 % dose
Drug uptake (Kidney [3]): 7.64 % ID/g
Drug uptake (Liver [4]): 0.848 % ID/g
Drug uptake (Lung [5]): 1.081 % ID/g
Drug uptake (Brain [6]): 0.06 % ID/g
Drug uptake (Blood [7]): 1.383 % ID/g
Drug uptake (Plasma [8]): 3.648 % ID/g
Drug uptake [9]: 0.963 % ID/g
Drug uptake (Septum [10]): 0.381 % ID/g
Drug uptake [11]: 0.415 % ID/g
Drug uptake [12]: 0.401 % ID/g
Drug uptake [13]: 1.074 % ID/g
Drug uptake (Solar plexus [14]): 0.522 % ID/g
Drug uptake [15]: 0.207 % ID/g
Drug uptake (9L [16]): 0.649 % ID/g
Kp at 5 min [17]: 0.466
Ratio [18]: 3.199
Drug uptake (Blood [19]): 0.749 % ID/g
Drug uptake (Plasma [20]): 1.453 % ID/g
Drug uptake (Brain [21]): 0.035 % ID/g
Drug uptake (Lung [22]): 0.59 % ID/g
Drug uptake [23]: 0.457 % ID/g
Drug uptake (Liver [24]): 1.239 % ID/g
Drug uptake (Kidney [25]): 3.656 % ID/g
Drug uptake [26]: 25 % dose
Drug uptake [27]: 0.398 % ID/g
Drug uptake (Septum [28]): 0.223 % ID/g
Drug uptake [29]: 0.244 % ID/g
Drug uptake [30]: 0.234 % ID/g
Drug uptake [31]: 0.478 % ID/g
Drug uptake (Solar plexus [32]): 2.057 % ID/g
Drug uptake [33]: 0.159 % ID/g
Drug uptake (9L [34]): 0.457 % ID/g
Ratio [35]: 0.622
Ratio [36]: 3.094
